Assay results published in ChEMBL document CHEMBL1152651, “In vivo and in vitro anti-leishmanial activities of 4-nitro-N-pyrimidin- and N-pyrazin-2-ylbenzenesulfonamides, and N2-(4-nitrophenyl)-N1-propylglycinamide” (Bioorg Med Chem, 2009).
Calls of active or inactive are those of the source. The calls are words filed in the database; no cut-off is given here.

Tests used:
[1] = system: Leishmania infantum; assay: Antileishmanial activity against Leishmania infantum MCAN/ES/92/BCN 83 promastigotes at 100 ug/ml after 48 hrs by resazurin method; type: functional; details: for inhibition of growth at 100 µg/mL: MCAN/ES/92/BCN 83, 48 h, read-out: GI
How it was run: (§1)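 L. infantum MCAN/ES/92/BCN 83 promastigotes (Schneider's medium, 20% heat-inactivated FBS, 26 °C), 2.5 × 10^5 per well. Compounds in DMSO were first screened at 1, 10, 100 µg/mL, then 252 to 1.9 µM for active ones. After 48 h at 26 °C, resazurin was added and fluorescence read (ex 535/em 590 nm) for % growth inhibition. Triplicates; IC50 by least-squares linear regression.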

[2] = system: Leishmania infantum; assay: Antileishmanial activity against Leishmania infantum MCAN/ES/92/BCN 83 promastigotes after 48 hrs by resazurin method; type: functional, organism-based; how it was run: as §1
[3] = system: J774; assay: Cytotoxicity against mouse J774 cells after 24 hrs by resazurin reduction test; type: cell-based
How it was run: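 J774 murine macrophages (RPMI 1640, 10% FBS, 37 °C, 5% CO2), 5 × 10^4 cells/well, adhered 24 h. Then exposed to compounds for 24 h. Resazurin added for 3 h; fluorescence read at ex 535/em 590 nm, background subtracted. Each concentration assayed three times.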

[4] = system: Calf thymus DNA; assay: Binding affinity to calf thymus DNA assessed as increase in DNA viscosity at 1 to 30 uM by viscometer; type: nucleic-acid assay; details: Bos taurus
How it was run: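 Ubbelohde viscometer at 25.0 or 37.0 °C. Compounds in DMF/cacodylate buffer (pH 6) 2:10 added to 50 µM CT-DNA in cacodylate buffer; final 1–30 µM. Flow times in triplicate, η = t − t0. Plotted as (η/η0)^1/3 versus the compound/DNA ratio.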

[5] = system: Calf thymus DNA; assay: Binding affinity to calf thymus DNA assessed as melting temperature (Rvb Tm = 53.8 degC); type: nucleic-acid assay; details: Bos taurus
[6] = system: Nucleic Acid; assay: Induction of supercoiled Escherichia coli pUC18 DNA cleavage at 6 to 60 uM after 60 mins by agarose gel electrophoresis; type: nucleic-acid assay
How it was run: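 Supercoiled pUC18 plasmid in 0.1 M cacodylate buffer pH 6.0 with compound at 6–60 µM final, 1 h at 37 °C. Analysed by 0.8% agarose gel in 0.5× TBE with ethidium bromide, 80 V, about 2 h.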

[7] = system: Nucleic Acid; assay: Induction of Cu2+-dependent DNA cleavage in Escherichia coli pUC18 DNA assessed as degradation of super coiled form at 15 to 30 uM after 60 mins by agarose gel electrophoresis in presence of cupric chloride; type: nucleic-acid assay
How it was run: (§2)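 pUC18 plasmid in 0.1 M cacodylate pH 6.0 with CuCl2 + compound (1:1) at 15–45 µM final, plus ascorbate (50-fold excess over Cu(II)). 1 h at 37 °C. Supercoiled, circular and linear forms resolved on 0.8% agarose/0.5× TBE gel with ethidium bromide, 80 V, about 2 h.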

[8] = system: Nucleic Acid; assay: Induction of Cu2+-dependent DNA cleavage in Escherichia coli pUC18 DNA assessed as degradation of super coiled form at 45 uM after 60 mins by agarose gel electrophoresis in presence of cupric chloride; type: nucleic-acid assay; how it was run: as §2
[9] = system: Mus musculus; assay: Toxicity in BALB/c mouse assessed as reduction hair loss at 5 mg/kg, ip once daily; details: in vivo
[10] = system: Mus musculus; assay: Toxicity in BALB/c mouse assessed as reduction in body weight at 5 mg/kg, ip once daily; details: in vivo
[11] = system: Leishmania infantum; assay: Antileishmanial activity against Leishmania infantum MCAN/ES/92/BCN 83 promastigotes-infected in BALB/c mouse assessed as reduction of parasite burden in liver at 5 mg/kg, ip once daily for 10 days by limit dilution assay relative to control; design: scale not given: the % may be the effect or the level left; details: route intraperitoneal
[12] = system: Leishmania infantum; assay: Antileishmanial activity against Leishmania infantum MCAN/ES/92/BCN 83 promastigotes-infected in BALB/c mouse assessed as reduction of parasite burden in spleen at 5 mg/kg, ip once daily for 10 days by limit dilution assay relative to control; design: scale not given: the % may be the effect or the level left; details: route intraperitoneal
[13] = Leishmania infantum, MCAN/ES/92/BCN 83, 48 h, read-out: IC50
[14] = Mus musculus, J774, 24 h, read-out: IC50

Structure (SMILES)	inhibition of growth at 100 µg/mL [1] [%]	IC50 [2, 13] [µM]	also measured
O=[N+]([O-])c1ccc(S(=O)(=O)Nc2nccs2)cc1 [PARA-NITROSULFATHIAZOLE]	58.6	> 256	–
O=S(=O)(Nc1ccc2c(c1)CCC2)c1ccc(Cl)cc1	49.9	> 256	–
O=S(=O)(Nc1ccc2c(c1)CCC2)c1ccccc1	45.3	> 256	–
Cc1cc(NS(=O)(=O)c2ccccc2)no1	17.9	> 256	–
O=S(=O)(Nc1cnccn1)c1ccccc1	37	> 256	–
O=[N+]([O-])c1cccc(S(=O)(=O)Nc2ncccn2)c1	–	–	growth inhibition (GI) [1]: inactive; IC50 [2]: Not Active; IC50 ([3]; j774): Not Active
Cc1cc(NS(=O)(=O)c2ccc([N+](=O)[O-])cc2)no1	85.6	126	IC50 [3, 14]: > 256 µM
Cc1cnc(NS(=O)(=O)c2ccc(Cl)cc2)s1	74.5	> 256	–
O=S(=O)(Nc1nccs1)c1ccc(Cl)cc1	65	> 256	–
O=[N+]([O-])c1ccc(S(=O)(=O)Nc2ncccn2)cc1	92.7	100	IC50 [3, 14]: > 256 µM; Activity [4]: inactive; Tm [5]: 54.2 °C; Activity [6]: inactive; Activity [7]: inactive; Activity [8]: Active; Activity [9]: Non-toxic; Activity [10]: Non-toxic; Activity [11]: 97.58%; Activity [12]: 99.82%
Nc1ccc(S(=O)(=O)Nc2ncccn2)cc1 [SULFADIAZINE]	–	–	growth inhibition (GI) [1]: inactive; IC50 [2]: Not Active; IC50 ([3]; j774): Not Active
CCCNC(=O)CNc1ccc([N+](=O)[O-])cc1	85	156	IC50 [3, 14]: > 256 µM; Activity [4]: inactive; Tm [5]: 54 °C; Activity [6]: inactive; Activity [7]: inactive; Activity [8]: Active; Activity [9]: Non-toxic; Activity [10]: Non-toxic; Activity [11]: 97.95%; Activity [12]: 99.89%
O=[N+]([O-])c1ccc(S(=O)(=O)Nc2ccc3[nH]ncc3c2)cc1	88.2	14.5	IC50 [3, 14]: > 256 µM
O=[N+]([O-])c1ccc(S(=O)(=O)Nc2cccnc2)cc1	35.7	> 256	–
Cc1cc(C)nc(NS(=O)(=O)c2ccc([N+](=O)[O-])cc2)n1	33.3	> 256	–
O=S(=O)(Nc1ncccn1)c1ccc(F)cc1	–	–	growth inhibition (GI) [1]: inactive; IC50 [2]: Not Active; IC50 ([3]; j774): Not Active
O=S(=O)(Nc1cnccn1)c1ccc(Cl)cc1	25.3	> 256	–

Structure (SMILES)	inhibition of growth at 100 µg/mL [1] [%]	IC50 [2, 13] [µM]	also measured
Cc1cc(NS(=O)(=O)c2ccc([N+](=O)[O-])cc2)n[nH]1	71.5	164	IC50 [3, 14]: > 256 µM
Cc1cc(NS(=O)(=O)c2ccc(Cl)cc2)no1	15.7	> 256	–
O=S(=O)(Nc1ncccn1)c1ccc(Cl)cc1	–	–	growth inhibition (GI) [1]: inactive; IC50 [2]: Not Active; IC50 ([3]; j774): Not Active
Cc1cc(C)nc(NS(=O)(=O)c2ccc(Cl)cc2)n1	71.5	224	IC50 [3, 14]: > 256 µM
O=S(=O)(Nc1ncccn1)c1ccc(Br)cc1	–	–	growth inhibition (GI) [1]: inactive; IC50 [2]: Not Active; IC50 ([3]; j774): Not Active
Cc1cnc(NS(=O)(=O)c2ccccc2)s1	69	> 256	–
CS(=O)(=O)Nc1ncccn1	–	–	growth inhibition (GI) [1]: inactive; IC50 [2]: Not Active; IC50 ([3]; j774): Not Active
O=[N+]([O-])c1ccc(S(=O)(=O)Nc2cnccn2)cc1	90.8	66.2	IC50 [3, 14]: > 256 µM; Activity [9]: Non-toxic; Activity [10]: Non-toxic; Activity [11]: 99.28%; Activity [12]: 99.44%
Cc1csc(NS(=O)(=O)c2ccc([N+](=O)[O-])cc2)n1	55.6	> 256	–
O=[N+]([O-])c1ccc(S(=O)(=O)Nc2ccncc2)cc1	46.3	> 256	–
COc1ccc(S(=O)(=O)Nc2ncccn2)cc1	29.6	> 256	–
Cc1cnc(NS(=O)(=O)c2ccc([N+](=O)[O-])cc2)s1	36.7	> 256	–
O=[N+]([O-])c1ccccc1S(=O)(=O)Nc1ncccn1	40.6	> 256	–
O=[N+]([O-])c1ccc(S(=O)(=O)Nc2ccccn2)cc1	39.3	> 256	–
O=[N+]([O-])c1ccc(S(=O)(=O)Nc2ccc3c(c2)CCC3)cc1	91.9	< 1	IC50 [3, 14]: 61 µM
O=S(=O)(Nc1ncccn1)c1ccccc1	20.3	> 256	–
